Screening results (PubChem BioAssay)
STEP inh: STEP phosphatase inhibitors, primary screen, biochemical, fluorescence intensity, uHTS; actives 0.25% (n = 360,000); recombinant STEP, OMFP fluorogenic substrate; Tyrosine-protein phosphatase non-receptor type 5 (Homo sapiens), P54829; inhibition, % at 20 µM;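 active means inhibition at 20 µM, scaled per plate between control wells, above about 37%, limit read from the data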;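 further: 0% = DMSO with enzyme and substrate and 100% = substrate only without enzyme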
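Assay system: isolated STEP enzyme. Buffer or medium: pH 6.0 Bis-Tris with DTT and Tween 20. Also added: fluorogenic phosphatase substrate OMFP at 25 µM final. Dosing: 20 µM, 1% DMSO. Timing: 20 min reaction, room temperature, in the dark. Measured by: fluorescence intensity, excitation 480 nm, emission 540 nm. Evaluation: normalized % inhibition.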
LMPTP block: LMPTP phosphatase inhibitors, primary screen, biochemical, fluorescence intensity, uHTS; Low molecular weight phosphotyrosine protein phosphatase (Homo sapiens), P24666; recombinant LMPTP-A, OMFP fluorogenic substrate; inhibition, % at 20 µM; actives 0.22% (n = 360,000);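 active means compounds that cut the enzyme signal by at least half of the control window in the single-dose screen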;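 further: plate controls were DMSO wells with enzyme plus substrate for no effect and substrate without enzyme for full effect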
Target sequence (P24666 whole entry, looked up): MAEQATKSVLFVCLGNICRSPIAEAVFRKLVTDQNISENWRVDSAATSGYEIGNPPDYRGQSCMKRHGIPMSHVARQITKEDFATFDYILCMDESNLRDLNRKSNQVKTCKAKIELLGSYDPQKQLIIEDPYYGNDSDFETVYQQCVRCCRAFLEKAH
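Test system: LMPTP-A phosphatase enzyme. Amount: LMPTP-A at 0.625 nM final in the reaction. Reagent: OMFP substrate, 400 µM final. Times: 50 min at room temperature. Signal: endpoint fluorescence intensity from OMFP dephosphorylation. Read-out basis: % inhibition. Benchmarks: no-enzyme and uninhibited controls.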
SUMO1 PPI mod: modulators of SUMO1 protein-protein interactions, primary screen, biochemical, uHTS | Small ubiquitin-related modifier 1 (Homo sapiens), P63165 | SUMO1 binding to a labelled peptide, TR-FRET, 1 h | inhibition, % at 20 µM | actives 0.33% (n = 360,000); in the data active means inhibition above about 37%
Target sequence (P63165 whole entry, looked up): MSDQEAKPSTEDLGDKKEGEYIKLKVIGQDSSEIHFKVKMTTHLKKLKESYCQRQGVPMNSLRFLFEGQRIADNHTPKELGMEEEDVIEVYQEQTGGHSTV
DNMT1 inh: human DNMT1 methyltransferase inhibitors, primary screen, biochemical, molecular beacon, fluorescence, HinP1I cleavage, uHTS. DNA (cytosine-5)-methyltransferase 1 (Homo sapiens), P26358. inhibition (reported as % activation of signal), % at 10 µM. actives 0.83% (n = 360,000). AID 588458, 2011; in the data active means inhibition above about 50%
Scp1 inh: Scp-1 phosphatase inhibitors, primary screen, biochemical, colorimetric, uHTS. actives 0.88% (n = 340,000). Recombinant Scp1, phosphopeptide, malachite green phosphate absorbance. AID 493091, 2011. inhibition, % at 20 µM;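 active means inhibition above about 50% at 20 µM, limit read from the data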;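 further: plate controls were DMSO wells with enzyme for no effect and wells lacking enzyme for full effect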
Target sequence (Q9GZU7 76-261 limits assumed): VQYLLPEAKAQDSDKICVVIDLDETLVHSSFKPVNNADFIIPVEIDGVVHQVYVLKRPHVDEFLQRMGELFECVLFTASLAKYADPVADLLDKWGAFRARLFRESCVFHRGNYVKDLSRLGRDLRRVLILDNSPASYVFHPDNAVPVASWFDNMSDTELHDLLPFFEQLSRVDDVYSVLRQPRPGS
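assay system = SCP-1 phosphatase catalytic domain, residues 76-261 | buffer or medium = 50 mM Tris acetate pH 5.5, 0.005% Tween-20, 10 mM MgCl2 | incubation = enzyme reaction 45 min at room temperature, colour 5 min, stabilisation 30 min | signal = Phosphate-binding colour reagent, absorbance read at 630 nm | measure = % inhibition at 20 µM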
Scp1 confirm: Scp-1 phosphatase inhibitors, retest, confirmation, biochemical, colorimetric, single concentration | shares compounds with Scp1 inh | recombinant SCP-1 catalytic domain, phosphate release, malachite green absorbance | inhibition, % at 20 µM | actives 61% (n = 2,500) | AID 540281, 2011;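 further: plate controls were DMSO with enzyme for no effect and buffer wells lacking enzyme for full effect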
MG interference: colorimetric readout interference by compounds, confirmation, artefact control for Scp-1 inhibitor project, biochemical, single concentration | shares compounds with Scp1 inh | Colorimetric interference counterscreen, malachite green absorbance 630 nm | apparent inhibition (interference), % at 20 µM | 2,500 tested, under 10 active | AID 540313, 2011;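 further: compounds added after enzyme reaction finished so only phosphate colour detection is probed; plate controls were DMSO wells with completed Scp-1 reaction for no effect and substrate wells lacking enzyme for full effect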
Scp1 DSF: Scp-1 binding by thermal shift, confirmation, orthogonal assay for Scp-1 inhibitor project, biophysical, differential scanning fluorimetry; shares compounds with Scp1 inh; Recombinant SCP1, Sypro Orange thermal shift Tm; thermal shift relative to vanadate control, % at 40 µM; actives 25% (n = 1,500);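 active means substances whose mean melting-temperature shift, as a percentage of the reference inhibitor's shift, reaches about 5.3%, limit read from the data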;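 further: 0% = Tm of DMSO wells and 100% = Tm with sodium orthovanadate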
Starred values were filed as active, the others as inactive; . = no result shown. In the library only some 1.7% were active in any assay of this set; here they are far more common.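 How the source made its calls, unless noted: active means inhibition of at least 30% at 20 µM; inactive means the rest.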

SMILES | STEP inh | LMPTP block | SUMO1 PPI mod | DNMT1 inh | Scp1 inh | Scp1 confirm | MG interference | others
Cc1ccc(NC(=O)c2ccc(C(C)(C)C)cc2)cc1[N+](=O)[O-] | 2.2 | 3.8 | -9.4 | -3.6 | -13.3 | . | .
O=C(NNC(=O)c1ccccc1F)c1ccc(Cl)c(S(=O)(=O)N2CCOCC2)c1 | -1.8 | 0.0 | 6.6 | 3.4 | 56.7* | -12.2 | -13.4
O=C(COC(=O)c1ccc(OC(F)(F)F)cc1)Nc1ncccn1 | -1.8 | -0.6 | 10.8 | 20.0 | 81.8* | 49.2* | -6.2 | Scp1 DSF=-4.6
CC(=O)Nc1ccc(S(=O)(=O)/N=C2/NC(=O)/C(=C\c3ccco3)S2)cc1 | 4.9 | 3.1 | 21.4 | 50.6* | 52.6* | 54.1* | -5.2 | Scp1 DSF=10.3*
C[C@@H](NC(=O)Cn1ccc(N)nc1=O)c1cccc2ccccc12 | -2.5 | -2.4 | -3.0 | 1.4 | -2.3 | -24.0 | -25.0
COc1ccc(/C=N\NC(=O)c2ccc([N+](=O)[O-])c(C)c2)cc1COc1ccccc1C(N)=O | 6.5 | 1.3 | 54.3* | -5.5 | 66.9* | 33.7* | -8.4 | Scp1 DSF=-3.4
COc1ccc(N(CC(=O)NCc2ccco2)S(=O)(=O)c2ccc(C)cc2)cc1OC | -0.2 | 0.3 | 4.6 | 1.9 | 2.6 | . | .
O=C(CSc1nc2ccccc2[nH]1)NC1CCCC1 | 22.3 | 1.9 | 4.6 | 37.3 | 62.3* | 44.7* | -12.0 | Scp1 DSF=-10.9
O=S(=O)(c1ccccc1)N1CCN(C/C=C/c2ccccc2)CC1 | 0.0 | -0.1 | -3.5 | -1.7 | -4.0 | . | .
CN(C)CCNC(=O)c1cccc(-c2cnc3c(NC=O)cc(-c4ccccc4F)cn23)c1 | 2.3 | -2.7 | 9.2 | -3.6 | . | . | .
O=C(N/N=C/c1cccc([N+](=O)[O-])c1)c1cccc(Br)c1 | -2.6 | 0.2 | 3.9 | -1.9 | -6.6 | . | .
C=CCn1c(=O)c(C(=O)Nc2ccc(C)cc2)c(O)c2ccccc21 | 0.1 | -0.7 | 1.4 | 1.4 | -7.5 | . | .
COc1ccc(CCNC(=O)c2cc([C@@H](NC(=O)OC(C)(C)C)C(C)C)sc2N)cc1OC | . | 1.1 | -3.9 | . | . | . | .
C[N+]1(CCOc2ccc([N+](=O)[O-])cc2)CCOCC1 | -1.3 | -3.0 | -12.6 | 2.8 | 105.5* | 84.6* | -10.9 | Scp1 DSF=-11.5
COC(=O)c1ccccc1NC(=O)c1noc2c1CCCC2 | -1.4 | 0.7 | 1.2 | -3.4 | -11.0 | . | .
COc1ccc(CN2C(=O)CN(S(C)(=O)=O)CC2(C)C(=O)NC(C)C)cc1OC (stereo unspecified) | . | -1.7 | -2.7 | . | . | . | .
NC(=O)COc1ccc(-n2cnnn2)cc1 | 6.3 | 11.5 | 1.6 | 26.5 | 68.3* | 52.2* | -11.8 | Scp1 DSF=-2.2
COC(=O)c1cnc(Oc2c(Cl)cc(N)cc2Cl)cc1C(F)(F)F | -1.7 | 3.8 | 1.9 | -7.1 | -4.2 | . | .
NC(=O)C1CCN(C(=O)CCc2nc3sc4c(c3c(=O)[nH]2)CCCC4)CC1 | 3.7 | 4.8 | 8.1 | 35.2 | 58.2* | 62.3* | -13.9 | Scp1 DSF=1.7
COc1ccccc1N1CCN(C(=O)CCC(=O)Nc2nnc(C(C)C)s2)CC1 | 0.2 | -0.5 | 0.3 | -0.1 | -1.7 | . | .
COCCCn1nnnc1SCC(=O)Nc1nc(C)c(C)s1 | 2.5 | 0.5 | 2.9 | -3.4 | 52.3* | -10.5 | -10.7
